# From ChEMBL document CHEMBL3774372, “Design, physico-chemical properties and biological evaluation of some new N-[(phenoxy)alkyl]- and N-{2-[2-(phenoxy)ethoxy]ethyl}aminoalkanols as anticonvulsant agents” (Bioorg Med Chem, 2016)
# Calls of active or inactive are those of the source.
# Assays:
# [1] = target: Sodium-dependent noradrenaline transporter (Homo sapiens) (UniProt P23975); assay: Displacement of [3H]nisoxentine from human recombinant norepinephrine transporter expressed in CHO cells at 10^-5 M; type: cell-based
# Summary of the method: (§1)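 Radioligand displacement screen with the test agent at a single 10^-5 M concentration; receptor source and radioligand per target as tabulated (recombinant human cell lines or rat cerebral cortex/urinary bladder).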
# [2] = target: Translocator protein (Rattus norvegicus) (UniProt P16257); assay: Displacement of [3H]PK 11195 from rat heart peripheral-type benzodiazepine receptor at 10^-5 M
# Summary of the method: (§2)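 Radioligand binding screen run at a single test concentration of 10^-5 M. Each target used its stated receptor source (human recombinant CHO or HEK-293 cells, endogenous cell lines, or rat tissue membranes) with the listed radioligand.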
# [3] = target: Adenosine receptor A2a (Homo sapiens) (UniProt P29274); assay: Displacement of [3H]CGS 21680 from human recombinant adenosine A2a receptor expressed in HEK293 cells at 10^-5 M; type: cell-based; summary of the method: as §2
# [4] = target: 5-hydroxytryptamine receptor 6 (Homo sapiens) (UniProt P50406); assay: Displacement of [3H]LSD from human recombinant 5-HT6 receptor expressed in CHO cells at 10^-5 M; type: cell-based; summary of the method: as §2
# [5] = target: Neuromedin-K receptor (Homo sapiens) (UniProt P29371); assay: Displacement of [3H]SR142801 from human recombinant NK3 receptor expressed in CHO cells at 10^-5 M; type: cell-based; summary of the method: as §1
# [6] = target: Cholecystokinin receptor type A (Homo sapiens) (UniProt P32238); assay: Displacement of [125I]CCK-8s from human recombinant CCK-A receptor expressed in CHO cells at 10^-5 M; type: cell-based; summary of the method: as §2
# [7] = target: Kappa-type opioid receptor (Rattus norvegicus) (UniProt P34975); assay: Displacement of [3H]U 69593 from rat recombinant kappa-type opioid receptor expressed in CHO cells at 10^-5 M; type: cell-based; summary of the method: as §1
# Rattus norvegicus [8] = species: Rattus norvegicus; assay: Displacement of [3H]alpha,beta-MeATP from rat urinary bladder P2X receptor at 10^-5 M; summary of the method: as §1
# [9] = target: 5-hydroxytryptamine receptor 2B (Homo sapiens, UniProt P41595); assay: Displacement of [125I](+/-)DOI from human recombinant 5-HT2B receptor expressed in CHO cells at 10^-5 M; type: cell-based
# [10] = target: Galanin receptor type 1 (Homo sapiens) (UniProt P47211); assay: Displacement of [125I]galanin from human recombinant GAL1 receptor expressed in HEK293 cells at 10^-5 M; type: cell-based; summary of the method: as §2
# [11] = target: Melanocortin receptor 4 (Homo sapiens) (UniProt P32245); assay: Displacement of [125I]NDP-alpha-MSH from human recombinant MC4 receptor expressed in CHO cells at 10^-5 M; type: cell-based; summary of the method: as §2
# [12] = target: D(3) dopamine receptor (Homo sapiens) (UniProt P35462); assay: Displacement of [3H]methylspiperone from human recombinant Dopamine D3 receptor expressed in CHO cells at 10^-5 M; type: cell-based; summary of the method: as §1
# Rattus norvegicus [13] = species: Rattus norvegicus; assay: Displacement of [125I][Tyr4]bombesin from rat cerebral cortex Bombesin receptor at 10^-5 M; type: tissue-based; summary of the method: as §2
# Mus musculus [14] = assay: Anticonvulsant activity in mouse assessed as protection against subcutaneous pentylenetetrazol-induced seizures at 30 mg/kg, ip measured after 0.5 hrs; type: functional, organism-based
# Summary of the method: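 Mice dosed ip as 0.5% methylcellulose suspension; pentylenetetrazole 85 mg/kg in 0.9% NaCl injected subcutaneously into posterior midline, animals watched at least 30 min. Protection = no threshold seizure (single clonic spasm episode lasting ≥5 s); scored protected/tested.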
# [15] = target: Adenosine receptor A3 (Homo sapiens) (UniProt P0DMS8); assay: Displacement of [125I]ABMECA from human recombinant adenosine A3 receptor expressed in HEK293 cells at 10^-5 M; type: cell-based; summary of the method: as §2
# [16] = target: Histamine H2 receptor (Homo sapiens) (UniProt P25021); assay: Displacement of [125I]APT from human recombinant histamine H2 receptor expressed in CHO cells at 10^-5 M; type: cell-based; summary of the method: as §2
# [17] = target: D(2) dopamine receptor (Homo sapiens) (UniProt P14416); assay: Displacement of [3H]methylspiperone from human recombinant Dopamine D2S receptor expressed in HEK293 cells at 10^-5 M; type: cell-based; summary of the method: as §1
# [18] = target: Endothelin-1 receptor (Homo sapiens) (UniProt P25101); assay: Displacement of [125I]Endothelin-1 from human recombinant Endothelin-1 receptor expressed in CHO cells at 10^-5 M; type: cell-based; summary of the method: as §2
# [19] = target: Prostaglandin E2 receptor EP4 subtype (Homo sapiens) (UniProt P35408); assay: Displacement of [3H]PGE2 from human recombinant prostanoid EP4 receptor expressed in HEK293 cells at 10^-5 M; type: cell-based; summary of the method: as §2
# Rattus norvegicus [20] = assay: Anticonvulsant activity in pilocarpine-induced status epilepticus Sprague-Dawley rat model at 30 mg/kg, ip after 4 hrs during post stage 3 seizure; type: functional, organism-based
# Summary of the method: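 Rats given pilocarpine 50 mg/kg ip and observed to first convulsive seizure (Racine stage 3–5, time zero); test drug then given ip in 0.5% methylcellulose. Efficacy = halting further stage 3–5 convulsive seizures; scored protected/tested, time after first stage 3 seizure.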
# Rattus norvegicus [21] = species: Rattus norvegicus; assay: Displacement of [3H]TCP from rat cerebral cortex PCP receptor at 10^-5 M; type: tissue-based; summary of the method: as §1
# [22] = target: Muscarinic acetylcholine receptor M4 (Homo sapiens) (UniProt P08173); assay: Displacement of [3H]4-DAMP from human recombinant muscarinic M4 receptor expressed in CHO cells at 10^-5 M; type: cell-based; summary of the method: as §2
# [23] = target: Substance-P receptor (Homo sapiens) (UniProt P25103); assay: Displacement of [125I]BH-SP from NK1 receptor in human U373MG cells at 10^-5 M; type: cell-based; conditions: U-373MG ATCC; summary of the method: as §2
# [24] = target: 5-hydroxytryptamine receptor 2A (Homo sapiens) (UniProt P28223); assay: Displacement of [3H]ketanserin from human recombinant 5-HT2A receptor expressed in HEK293 cells at 10^-5 M; type: cell-based; summary of the method: as §1
# [25] = target: 5-hydroxytryptamine receptor 1A (Homo sapiens) (UniProt P08908); assay: Displacement of [3H]8-OHDPAT from human recombinant 5-HT1A receptor expressed in HEK293 cells at 10^-5 M; type: cell-based; summary of the method: as §2
# [26] = target: Muscarinic acetylcholine receptor M2 (Homo sapiens) (UniProt P08172); assay: Displacement of [3H]AF-DX384 from human recombinant muscarinic M2 receptor expressed in CHO cells at 10^-5 M; type: cell-based; summary of the method: as §2
# Mus musculus [27] = assay: Anticonvulsant activity in mouse assessed as protection against maximal electric shock-induced seizures at 30 mg/kg, ip measured after 0.5 hrs; type: functional, organism-based
# Summary of the method: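 Mice dosed ip with suspension in 0.5% methylcellulose; maximal electroshock applied at the listed time after dosing. Protection = abolition of hindlimb tonic extension component of seizure; reported as animals protected/animals tested.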
# [28] = target: Adrenergic receptor alpha-1 (Rattus norvegicus) (UniProt P15823+P23944+P43140); assay: Displacement of [3H]prazosin from rat cerebral cortex Alpha-1 adrenergic receptor at 10^-5 M; type: tissue-based; summary of the method: as §1
# [29] = target: Glucocorticoid receptor (Homo sapiens) (UniProt P04150); assay: Displacement of [3H]dexamethasone from glucocorticoid receptor in human IM9 cells at 10^-5 M; type: cell-based; conditions: IM-9; summary of the method: as §1
# [30] = target: Adrenergic receptor alpha-2 (Rattus norvegicus) (UniProt P22086+P19328+P22909); assay: Displacement of [3H]RX 821002 from rat cerebral cortex Alpha-2 adrenergic receptor at 10^-5 M; type: tissue-based; summary of the method: as §2
# [31] = target: 5-hydroxytryptamine receptor 2C (Homo sapiens) (UniProt P28335); assay: Displacement of [3H][…] from human recombinant 5-HT2C receptor expressed in HEK293 cells at 10^-5 M; type: cell-based; summary of the method: as §1
# Chain of 5-hydroxytryptamine receptor 2C (Homo sapiens) (P28335 whole entry): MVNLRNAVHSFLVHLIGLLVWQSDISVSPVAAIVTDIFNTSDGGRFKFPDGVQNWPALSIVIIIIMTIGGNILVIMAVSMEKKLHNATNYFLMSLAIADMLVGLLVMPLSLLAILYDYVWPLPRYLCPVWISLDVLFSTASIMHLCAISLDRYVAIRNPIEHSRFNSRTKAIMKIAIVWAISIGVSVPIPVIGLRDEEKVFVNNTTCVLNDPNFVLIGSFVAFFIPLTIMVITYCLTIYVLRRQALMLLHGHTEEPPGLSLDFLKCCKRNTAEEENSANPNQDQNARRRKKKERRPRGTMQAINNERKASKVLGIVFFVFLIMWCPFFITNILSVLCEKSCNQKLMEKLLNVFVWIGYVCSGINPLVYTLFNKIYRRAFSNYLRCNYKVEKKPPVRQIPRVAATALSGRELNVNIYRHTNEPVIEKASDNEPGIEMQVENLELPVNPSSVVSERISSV
# Chain of Adenosine receptor A3 (Homo sapiens) (P0DMS8 whole entry): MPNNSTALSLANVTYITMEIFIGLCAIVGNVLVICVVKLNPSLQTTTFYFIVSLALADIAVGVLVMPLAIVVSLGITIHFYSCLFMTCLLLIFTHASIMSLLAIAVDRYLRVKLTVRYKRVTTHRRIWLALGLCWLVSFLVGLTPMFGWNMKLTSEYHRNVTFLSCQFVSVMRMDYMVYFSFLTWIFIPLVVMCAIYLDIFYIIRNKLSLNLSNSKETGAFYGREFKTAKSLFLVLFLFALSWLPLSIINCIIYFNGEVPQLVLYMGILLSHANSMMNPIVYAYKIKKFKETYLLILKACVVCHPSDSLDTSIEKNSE
# Chain of Substance-P receptor (Homo sapiens) (P25103 whole entry): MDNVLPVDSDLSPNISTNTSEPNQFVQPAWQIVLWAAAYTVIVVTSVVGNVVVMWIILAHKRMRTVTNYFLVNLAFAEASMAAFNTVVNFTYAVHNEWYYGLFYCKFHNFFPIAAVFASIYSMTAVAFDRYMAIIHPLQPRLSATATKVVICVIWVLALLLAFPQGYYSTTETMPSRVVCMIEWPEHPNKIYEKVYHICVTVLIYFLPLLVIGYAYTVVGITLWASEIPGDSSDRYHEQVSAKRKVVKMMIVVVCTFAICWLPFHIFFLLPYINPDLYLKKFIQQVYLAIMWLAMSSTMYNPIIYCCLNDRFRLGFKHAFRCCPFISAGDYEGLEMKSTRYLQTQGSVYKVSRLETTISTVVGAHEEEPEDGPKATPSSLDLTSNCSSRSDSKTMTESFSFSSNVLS
# Chain of D(3) dopamine receptor (Homo sapiens) (P35462 whole entry): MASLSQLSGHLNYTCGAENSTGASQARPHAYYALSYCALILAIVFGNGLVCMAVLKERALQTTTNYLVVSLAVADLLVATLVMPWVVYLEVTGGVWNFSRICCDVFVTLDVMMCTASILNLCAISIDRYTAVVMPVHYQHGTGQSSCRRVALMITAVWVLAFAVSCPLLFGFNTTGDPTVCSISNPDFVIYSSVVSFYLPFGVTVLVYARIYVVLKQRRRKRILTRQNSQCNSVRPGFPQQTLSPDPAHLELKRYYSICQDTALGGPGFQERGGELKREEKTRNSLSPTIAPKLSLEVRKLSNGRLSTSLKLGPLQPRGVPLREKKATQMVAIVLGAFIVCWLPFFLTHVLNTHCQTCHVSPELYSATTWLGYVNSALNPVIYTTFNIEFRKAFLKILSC
# Chain of Adenosine receptor A2a (Homo sapiens) (P29274 whole entry): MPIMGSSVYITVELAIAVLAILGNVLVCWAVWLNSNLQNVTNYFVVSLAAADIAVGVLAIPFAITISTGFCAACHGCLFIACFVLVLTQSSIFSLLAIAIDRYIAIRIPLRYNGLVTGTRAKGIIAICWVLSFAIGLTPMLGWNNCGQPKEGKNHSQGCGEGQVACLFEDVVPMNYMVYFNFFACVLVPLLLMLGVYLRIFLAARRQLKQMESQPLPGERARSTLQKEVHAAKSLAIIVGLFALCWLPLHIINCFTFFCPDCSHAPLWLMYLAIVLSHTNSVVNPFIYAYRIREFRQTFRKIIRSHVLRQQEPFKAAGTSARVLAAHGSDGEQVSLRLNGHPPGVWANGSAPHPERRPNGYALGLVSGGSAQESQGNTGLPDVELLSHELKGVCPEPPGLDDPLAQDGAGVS
# Chain of 5-hydroxytryptamine receptor 2B (P41595 whole entry): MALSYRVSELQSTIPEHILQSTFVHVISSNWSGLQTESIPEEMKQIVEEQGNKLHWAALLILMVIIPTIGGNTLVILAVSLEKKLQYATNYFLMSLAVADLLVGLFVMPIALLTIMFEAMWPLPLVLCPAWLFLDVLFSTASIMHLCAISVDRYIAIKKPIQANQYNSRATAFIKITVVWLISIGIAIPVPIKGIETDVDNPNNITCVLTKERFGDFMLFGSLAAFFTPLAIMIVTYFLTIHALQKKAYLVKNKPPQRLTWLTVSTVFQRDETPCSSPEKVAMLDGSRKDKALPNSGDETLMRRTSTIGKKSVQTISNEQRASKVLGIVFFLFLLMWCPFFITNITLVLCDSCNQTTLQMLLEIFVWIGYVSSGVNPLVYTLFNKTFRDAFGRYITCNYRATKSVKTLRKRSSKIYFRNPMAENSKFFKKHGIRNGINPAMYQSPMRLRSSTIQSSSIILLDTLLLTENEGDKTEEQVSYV
# Chain of Histamine H2 receptor (Homo sapiens) (P25021 whole entry): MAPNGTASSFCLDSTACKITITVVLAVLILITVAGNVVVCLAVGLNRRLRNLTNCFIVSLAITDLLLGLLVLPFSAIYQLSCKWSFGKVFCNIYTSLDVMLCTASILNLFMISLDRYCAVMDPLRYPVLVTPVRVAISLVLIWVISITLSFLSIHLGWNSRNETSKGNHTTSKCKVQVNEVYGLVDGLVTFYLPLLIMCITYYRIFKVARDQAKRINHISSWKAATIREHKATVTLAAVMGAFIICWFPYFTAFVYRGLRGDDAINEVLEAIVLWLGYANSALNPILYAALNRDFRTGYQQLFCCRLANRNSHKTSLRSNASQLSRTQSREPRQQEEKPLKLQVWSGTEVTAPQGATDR
# Chain of Sodium-dependent noradrenaline transporter (Homo sapiens) (P23975 whole entry): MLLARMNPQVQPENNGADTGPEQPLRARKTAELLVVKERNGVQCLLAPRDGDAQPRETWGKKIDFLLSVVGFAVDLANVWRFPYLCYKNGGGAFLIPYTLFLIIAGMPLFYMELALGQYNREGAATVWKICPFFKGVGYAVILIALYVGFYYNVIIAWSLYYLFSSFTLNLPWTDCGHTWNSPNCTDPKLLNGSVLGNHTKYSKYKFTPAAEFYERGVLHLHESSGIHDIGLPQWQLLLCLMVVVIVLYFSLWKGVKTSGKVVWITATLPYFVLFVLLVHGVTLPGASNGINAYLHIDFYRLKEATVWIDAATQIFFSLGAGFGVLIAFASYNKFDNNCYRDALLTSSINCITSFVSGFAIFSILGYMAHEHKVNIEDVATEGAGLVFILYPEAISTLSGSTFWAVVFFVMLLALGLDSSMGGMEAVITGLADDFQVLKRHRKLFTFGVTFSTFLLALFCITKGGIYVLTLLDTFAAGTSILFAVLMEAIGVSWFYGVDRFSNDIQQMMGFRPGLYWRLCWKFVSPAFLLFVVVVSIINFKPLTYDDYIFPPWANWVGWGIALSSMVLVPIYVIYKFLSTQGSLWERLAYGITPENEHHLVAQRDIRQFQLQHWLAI
# Chain of D(2) dopamine receptor (Homo sapiens) (P14416 whole entry): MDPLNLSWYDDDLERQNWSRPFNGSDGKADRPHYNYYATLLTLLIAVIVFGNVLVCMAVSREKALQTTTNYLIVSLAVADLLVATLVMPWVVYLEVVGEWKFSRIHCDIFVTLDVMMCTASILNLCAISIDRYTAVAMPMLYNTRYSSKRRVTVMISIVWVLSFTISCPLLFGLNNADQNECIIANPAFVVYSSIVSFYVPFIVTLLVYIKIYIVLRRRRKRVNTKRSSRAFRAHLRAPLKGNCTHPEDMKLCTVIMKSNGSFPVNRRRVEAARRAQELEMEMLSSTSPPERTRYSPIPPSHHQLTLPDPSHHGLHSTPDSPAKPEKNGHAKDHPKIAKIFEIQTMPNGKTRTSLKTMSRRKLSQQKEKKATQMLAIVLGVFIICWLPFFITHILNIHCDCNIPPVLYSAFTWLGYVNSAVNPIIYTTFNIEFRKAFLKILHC
# Chain of Melanocortin receptor 4 (Homo sapiens) (P32245 whole entry): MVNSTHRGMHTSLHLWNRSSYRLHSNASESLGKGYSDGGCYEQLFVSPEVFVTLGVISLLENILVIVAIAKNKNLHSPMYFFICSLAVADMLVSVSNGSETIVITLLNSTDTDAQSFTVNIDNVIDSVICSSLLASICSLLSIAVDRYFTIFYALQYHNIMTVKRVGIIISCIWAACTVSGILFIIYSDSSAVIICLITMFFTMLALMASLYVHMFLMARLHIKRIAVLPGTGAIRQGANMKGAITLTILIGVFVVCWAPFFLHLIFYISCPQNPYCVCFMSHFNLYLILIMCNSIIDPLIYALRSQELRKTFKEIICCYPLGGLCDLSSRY
# Chain of 5-hydroxytryptamine receptor 6 (Homo sapiens) (P50406 whole entry): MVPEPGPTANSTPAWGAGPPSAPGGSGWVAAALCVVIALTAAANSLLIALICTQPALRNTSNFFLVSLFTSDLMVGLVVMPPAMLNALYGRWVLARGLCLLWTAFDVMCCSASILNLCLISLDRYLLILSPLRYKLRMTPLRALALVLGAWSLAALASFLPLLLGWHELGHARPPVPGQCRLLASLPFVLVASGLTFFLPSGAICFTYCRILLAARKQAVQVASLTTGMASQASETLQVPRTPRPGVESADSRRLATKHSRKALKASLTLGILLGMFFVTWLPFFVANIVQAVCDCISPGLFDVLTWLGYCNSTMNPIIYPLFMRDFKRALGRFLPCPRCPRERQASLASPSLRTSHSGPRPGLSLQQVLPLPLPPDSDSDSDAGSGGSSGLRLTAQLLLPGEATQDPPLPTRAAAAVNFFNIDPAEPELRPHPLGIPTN
# Chain of Translocator protein (Rattus norvegicus) (P16257 whole entry, looked up): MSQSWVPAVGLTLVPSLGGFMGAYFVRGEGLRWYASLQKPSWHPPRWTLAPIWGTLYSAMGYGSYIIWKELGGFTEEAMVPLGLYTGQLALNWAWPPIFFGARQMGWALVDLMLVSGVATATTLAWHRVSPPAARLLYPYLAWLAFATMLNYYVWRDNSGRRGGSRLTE
Compound,inhibition [1] [%],inhibition [2] [%],inhibition [3] [%],inhibition [4] [%],inhibition [5] [%],inhibition [6] [%],inhibition [7] [%],inhibition (Rattus norvegicus [8]) [%],inhibition [9] [%],inhibition [10] [%],inhibition [11] [%],inhibition [12] [%],inhibition (Rattus norvegicus [13]) [%],Activity (Mus musculus [14]),inhibition [15] [%],inhibition [16] [%],inhibition [17] [%],inhibition [18] [%],inhibition [19] [%],Activity (Rattus norvegicus [20]),further results
Cc1cccc(C)c1OCCOCCN[C@H](C)CO,52.6,-3.9,-0.8,6.7,8,-3.6,29.3,3.5,89.4,-0.7,5.3,44.1,-1.4,inactive,-1.8,0.6,12,-3.4,14.9,inactive,inhibition (Rattus norvegicus [21]): 9.6%; inhibition [22]: 11.2%; inhibition [23]: 17.3%; inhibition [24]: 22.6%; inhibition [25]: 70.6%; inhibition [26]: 20.8%; Activity (Mus musculus [27]): Active; inhibition [28]: 32.3%; inhibition [29]: 31.3%; inhibition [30]: 42.8%; inhibition [31]: 34.7%
Cc1cccc(C)c1OCCOCCN[C@@H](C)CO,34.5,-6.7,-4,15.4,15,2.2,54,4.8,78.8,-0.4,9,57.4,-5.4,inactive,3,17.1,14.7,-4.4,3,inactive,inhibition (Rattus norvegicus [21]): 5.8%; inhibition [22]: 15.7%; inhibition [23]: 51.7%; inhibition [24]: 32.1%; inhibition [25]: 63.9%; inhibition [26]: 37.2%; Activity (Mus musculus [27]): Active; inhibition [28]: 28.3%; inhibition [29]: 8.3%; inhibition [30]: 35.5%; inhibition [31]: 47.4%
